Tests used:
[1] = test system: TGR1 knockout cells with over-expressed HMGA1b (KO+HMG); test: Growth inhibition of TGR1 knockout cells with over-expressed HMGA1b; format: cell-based, rat; conditions: cells lacking c-Myc; compared with HL60 and TGR1
[2] = test system: HL60 cells; test: HL60 cell growth inhibition; format: cell-based; conditions: for Inhibition in HL60 cells: higher levels of c-Myc
Procedure, shortened: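 Test compound added to HL60 cells across a dose range, and growth followed over several days. IC50 taken from the dose-response profile on day 5 after compound addition. For the selectivity comparison, TGR1 normal rat fibroblasts and TGR1 knockout cells over-expressing HMGA1b (KO+HMG) were tested alongside.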

[3] = target: c-Myc-Max(S) heterodimer (Homo sapiens, UniProt P01106); test: Circular dichroism assay of c-Myc-Max dimer disruption; format: biochemical
Sequence of c-Myc-Max(S) heterodimer (P01106 368-452, one chain of several): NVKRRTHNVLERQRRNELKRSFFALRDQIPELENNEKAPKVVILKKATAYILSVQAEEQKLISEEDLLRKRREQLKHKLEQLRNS
Procedure, shortened: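 Circular dichroism of an equimolar c-Myc/Max(S) mixture, each at 1.5 µM, with helical content from ellipticity at 222 nm. Dimer disruption lowers helicity. Test compound was titrated and the data fitted to a competition constant (Kcomp). Kcomp multiplied by the independently determined c-Myc-Max dissociation constant gives the affinity for the c-Myc monomer, assuming monomer-only binding. Run in triplicate.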

[4] = target: c-Myc (353–437) monomer (Homo sapiens, UniProt P01106); test: Fluorescence polarization competition against 1 for c-Myc binding
Sequence of c-Myc (353–437) monomer (P01106 368-452): as the sequence (P01106 368-452, one chain of several) above
Procedure, shortened: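 Fluorescence polarization of an intrinsically fluorescent parent Myc-Max disruptor used as probe; polarization rises when the probe binds the c-Myc (353–437) monomer. Test compound was titrated to displace the probe, and the data fitted to a competition constant (Kcomp). Affinity is Kcomp multiplied by the probe–c-Myc(353–437) dissociation constant. Run in triplicate.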

[5] = cited from earlier work

Structure (SMILES): Cc1ccc(C)c(OCN2Cc3ccccc3C2C=O)c1 (stereo not drawn) [compound 6]
- Effect on growth of KO+HMG cells [1]: least effect
- Inhibition in HL60 cells [2]: very good inhibition
- IC50 ([2]; Homo sapiens, HL-60, 120 h, read-out: IC50 on HL60 cell growth): 16.7 µM

Structure (SMILES): CCc1ccc(N2CC(C(=O)OC)CC2=O)cc1 (stereo not drawn) [compound 3]
- Kd [3]: 25 µM
- Kd [4]: 40 µM

Structure (SMILES): CCc1ccc(OCC(=O)Nc2ccc(C)cc2Br)cc1 [compound 5]
- Effect on growth of KO+HMG cells [1]: least effect
- Inhibition in HL60 cells [2]: very good inhibition
- Selectivity for HL60 cells ([2]; HL60 versus TGR1 and KO+HMG cells): more selective for HL60s than 6
- Kd [3]: 45 µM
- Kd [4]: 70 µM

Structure (SMILES): CC(C)c1ccc(OCC(=O)Nc2nc3ccccc3s2)cc1 [compound 4]
- Kd [3]: 19 µM
- Kd [4]: 18 µM

Structure (SMILES): O=C(CCN1C(=O)c2ccccc2C1=O)N1CCCCC1 [compound 2]
- Kd [3]: 10 µM
- Kd [4]: 2.5 µM

Structure (SMILES): CCc1ccc(/C=C2\SC(=S)NC2=O)cc1 [compound 1, [Z,E]-5-[4-ethylbenzylidine]-2-thioxothiazolidin-4-one]
- Metabolism and clearance [5]: extensive metabolism and rapid clearance
